Compound activity from PubChem.
SIRT5 inh: blocks human SIRT5 desuccinylation of peptide. Q9NXA8. Purified SirT5, succinyl-peptide AMC, trypsin-coupled fluorescence. inhibition, % at 15 µM. hit rate 1.1% among 330,000; in the data active = inhibition above about 15%; inconclusive = no clear call, values can overlap the other calls
Target sequence (Q9NXA8 whole entry, looked up): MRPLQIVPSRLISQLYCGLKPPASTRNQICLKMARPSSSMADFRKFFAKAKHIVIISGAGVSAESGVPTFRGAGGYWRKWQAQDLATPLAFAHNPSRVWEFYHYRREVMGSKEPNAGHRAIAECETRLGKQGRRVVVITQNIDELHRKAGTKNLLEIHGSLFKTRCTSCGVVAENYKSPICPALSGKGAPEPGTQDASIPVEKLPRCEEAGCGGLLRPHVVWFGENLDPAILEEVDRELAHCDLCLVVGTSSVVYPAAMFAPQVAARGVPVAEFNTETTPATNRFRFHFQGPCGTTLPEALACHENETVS
CAL PDZ FP-1: inhibitors of human CAL PDZ peptide binding; Q9HD26; purified CAL PDZ, TMR-peptide fluorescence polarization, 1 h; inhibition, % at 24.9 µM; hit rate 0.92% among 300,000; AID 602252;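 active = mean inhibition of at least 30% with at least half of replicates also reaching 30%; inconclusive = no clear call, values can overlap the other calls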;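 also: 0% = DMSO neutral control and 100% = excess unlabeled competitor peptide PRC23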
ERAP1 inh: ERAP1 (human) enzyme inhibition; hit rate 0.15% among 340,000; inhibition, % at 10.7 µM; Q9NZ08; recombinant ERAP1, Leu-AMC fluorescence, 60 min;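 active = mean replicate inhibition of at least 30%, or all replicates individually reaching that 30% level; inactive = mean below 30% and not every replicate reaching it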;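 also: 0% = neutral control wells and 100% = L-leucinethiol positive control wells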
CAL PDZ FP-2: human CAL PDZ-peptide interaction inhibition | Q9HD26 | purified CAL PDZ, TMR-peptide fluorescence polarization, 1 h | hit rate 0.02% among 330,000 | inhibition, % at 20 µM;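 active = highest replicate inhibition of at least 40%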;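 also: plate controls were DMSO neutral control wells for no effect and unlabeled competitor peptide control wells for full effect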
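Test system: tagged CAL PDZ domain / Buffer or medium: sodium phosphate/NaCl buffer pH 7.4 with TCEP, IgG, Thesit / Reagent: TMR-labelled reporter peptide T*-PRC34 bound in PDZ groove / Compound dosing: single point, 20 µM / Schedule: 1 h incubation at room temperature before polarization reading / Technique: fluorescence polarization (mP) / Benchmarks: unlabelled peptide, DMSO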
S100A4 inh HTS: inhibitors of human S100A4 binding to myosin IIA peptide; P26447; AID 652163; S100A4/TAMRA-MyoIIA peptide fluorescence polarization; inhibition, % at 10.7 µM; hit rate 0.14% among 360,000;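 active = mean inhibition of at least 70% across replicates, with every replicate also reaching that level; inconclusive = mean inhibition reaches 70% but some replicates fall short; inactive = mean inhibition below 70%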
Target sequence (P26447 whole entry, looked up): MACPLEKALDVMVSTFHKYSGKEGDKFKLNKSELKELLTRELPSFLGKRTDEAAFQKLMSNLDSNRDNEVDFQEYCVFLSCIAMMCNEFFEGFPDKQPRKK
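incubation = readout 5 min after mixing, signal stable up to 60 min | system = S100A4 monomer protein | buffer or medium = HEPES pH 7.2 with CaCl2, KCl, NaCl, DTT, Triton | benchmarks = neutral control DMSO, positive control TFP | also added = fluorescent myosin IIA peptide, 5 nM | compound dosing = one concentration per compound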
DENV2 CPE rescue: protects cells from dengue virus 2 cytopathic effect; hit rate 1.7% among 350,000; CPE inhibition, % at 9.99 µM; AID 651640; DENV2-infected cells, cytopathic effect rescue, plate reader; in the data active = CPE inhibition above about 20%, passing the limit was not always enough; inconclusive = no clear call, values can overlap the other calls; tested in BHK-21 cells;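 also: 0% = median of neutral control wells and 100% = median of positive control wells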
Active calls of the source: *; ? = inconclusive; . = no result given; + = active, no number. A selection: hits, their analogues and other compounds. The true share with any hit is near 2.9%.

SMILES	SIRT5 inh	CAL PDZ FP-1	ERAP1 inh	CAL PDZ FP-2	S100A4 inh HTS	DENV2 CPE rescue
Cc1cccc(NC(=O)CSCC(=O)Nc2cc(C(F)(F)F)ccc2N2CCOCC2)c1	1.8	.	-2.8	.	-4.2	-14.6
CNC[C@@H]1Oc2c(NC(=O)Nc3ccccc3)cccc2C(=O)N([C@H](C)CO)C[C@H]1C	-0.6	.	1.6	.	8.0	-1.9
C[C@H](CO)N1C[C@H](C)[C@H](CN(C)C(=O)Nc2ccc(F)cc2)Oc2ccc(NC(=O)Nc3ccc(F)cc3)cc2C1=O	23.5*	.	0.2	.	-5.2	.
CC(C)NC(=O)N(C)C[C@@H]1Oc2c(NC(=O)CCCCCC(=O)Nc3ccccc3N)cccc2C(=O)N([C@@H](C)CO)C[C@H]1C	-5.8	.	0.2	.	-3.5	24.9*
C[C@H]1[C@H](c2ccccc2)C[C@@H](C(=O)O)C1(C)C	.	-2.2	-2.1	-0.5	0.8	40.3*
C[C@@H]1CN([C@@H](C)CO)C(=O)c2cccc(NS(=O)(=O)c3ccc(F)cc3)c2O[C@@H]1CN(C)CC1CC1	-1.7	.	-2.1	.	0.9	-2.1
CC(C)CC#Cc1cnc2c(c1)C(=O)N([C@@H](C)CO)C[C@@H](C)[C@H](CN(C)C(=O)c1cnccn1)O2	-2.7	.	0.0	.	-2.6	-5.1
Oc1c(Br)cc(/C=N/n2c(-c3ccccc3)n[nH]c2=S)c(O)c1Br	.	-1.8	.	-0.9	.	.
Cc1ccc(-c2cnc3c(c2)C(=O)N([C@@H](C)CO)C[C@@H](C)[C@@H](CN(C)S(C)(=O)=O)O3)cc1	-6.2	.	13.2	.	24.2	4.8
COc1ccc2c3c(n(C)c2c1)[C@@H](CO)N(Cc1ccc(F)cc1)CC31CN(CC2CCOCC2)C1	.	.	.	.	.	99.3*
COc1ccccc1NC(=O)Cn1c([N+](=O)[O-])cnc1C	-4.0	63.9*	-1.5	-4.4	0.2	-3.6
COc1ccc(S(=O)(=O)NCCc2ccncc2)cc1	-2.1	63.0*	.	-0.8	-4.8	5.9
CC(C)C#Cc1ccc([C@H]2[C@H](CO)N3CCCCN(CC4CC4)C[C@@H]23)cc1	-1.4	.	0.6	.	-9.0	25.8*
COCC(=O)N1CC(=O)N2[C@@H](CO)[C@@H](c3ccc(Br)cc3)[C@@H]2C1	-3.9	.	3.1	.	3.7	29.3*
CC(NCC(O)COc1ccc2ccccc2c1)c1ccccc1 (stereo unspecified)	1.0	-2.4	-7.4	-1.7	2.6	9.1
CC(C)NC(=O)Nc1ccc2c(c1)C(=O)N([C@@H](C)CO)C[C@H](C)[C@@H](CN(C)Cc1ccc(C(=O)Nc3ccccc3N)cc1)O2	-0.1	.	1.2	.	12.1	3.4
COc1cccc(-c2cc(C(=O)NCC3CCCO3)c3cc(Br)cc(C)c3n2)c1 (stereo unspecified)	17.3*	-3.9	5.7	-3.1	4.2	3.0
C[C@@H]1CN([C@@H](C)CO)C(=O)c2cc(NC(=O)Nc3ccc4c(c3)OCO4)ccc2O[C@@H](C)CCCCO[C@H]1CN(C)Cc1ccncc1	-5.6	.	2.0	.	5.0	0.0
C/C(=N/NC(=O)CCC(=O)Nc1cccc(Cl)c1)c1ccc(C)cc1	.	4.2	5.2	-1.1	-3.2	27.6*
CO[C@@H]1CN(C)C(=O)c2cc(NS(=O)(=O)c3ccccc3C)ccc2OC[C@H](C)NC[C@@H]1C	-2.2	.	3.0	.	9.6	16.5
CCOC(=O)c1c(NC(=O)c2cccs2)sc(CC)c1-c1cccs1	.	30.7*	.	-2.4	.	.
CCCC(=O)Nc1ccc2c(c1)C(=O)N(C)C[C@@H](OC)[C@H](C)CN(C(=O)c1ccccc1F)[C@@H](C)CO2	0.2	.	-1.1	.	5.5	43.5*
Cc1ccc(-c2nc(NCCN(C)C)c3ccccc3n2)cc1	-1.3	3.5	-3.6	.	1.7	6.4
CCNC(=O)C[C@@H]1CC[C@@H]2[C@H](COc3ccc(NC(=O)c4ccc(F)c(F)c4)cc3C(=O)N2C)O1	-2.5	.	-0.2	.	-2.1	90.1*
Cc1noc(C)c1NC(=O)Nc1ccc2c(c1)C(=O)N([C@H](C)CO)C[C@H](C)[C@H](CN(C)Cc1ccc(Cl)c(Cl)c1)OCCCC[C@H](C)O2	7.0	.	-3.4	.	9.1	26.6*
SMILES	SIRT5 inh	CAL PDZ FP-1	ERAP1 inh	CAL PDZ FP-2	S100A4 inh HTS	DENV2 CPE rescue
CCC(=O)Nc1ccc2c(c1)C(=O)N(C)[C@@H]1CC[C@@H](CC(=O)NCC3CC3)O[C@@H]1CO2	2.5	.	-1.1	.	-17.1	7.2
COc1ccc(OC(C)C(=O)NCc2cccnc2)cc1 (stereo unspecified)	.	45.8*	.	.	.	.
O=C(COC(=O)c1cccc(-n2cnnn2)c1)Nc1c(Cl)cccc1C(F)(F)F	-0.4	61.9*	1.6	-2.1	-3.7	7.8
COC(=O)C[C@H]1C=C[C@@H](C(C(=O)OC)C(=O)OC)CN1C(C)=O	-1.2	91.5*	-0.6	-0.5	8.1	-0.7
CN(C)CC(=O)N1[C@@H]2c3ccc(-c4ccccc4)c(=O)n3C[C@H]1[C@H](CO)[C@H]2C(=O)N1CCOCC1	-29.8	.	1.2	.	-10.7	-4.9
CO[C@H]1CN(C)C(=O)c2ccc(NC(=O)c3cc(C)on3)cc2OC[C@H](C)N(C(C)=O)C[C@@H]1C	-0.6	.	-0.4	.	4.8	11.6
C#Cc1ccc([C@@H]2C=C(C(=O)N3CCCCCCC3)O[C@H](OCCCCO)C2)cc1	3.4	.	-0.3	.	-11.3	8.0
CS(=O)(=O)N1CC(=O)N2[C@H](C1)[C@H](c1ccc(C#CCc3ccccc3)cc1)[C@@H]2CO	-4.2	.	6.8	.	-6.8	-8.7
C[C@@H]1CCCCO[C@@H](CN(C)C(=O)C2CCCCC2)[C@@H](C)CN([C@@H](C)CO)C(=O)c2cc(NC(=O)Nc3ccc(F)cc3)ccc2O1	3.5	.	0.4	.	0.7	21.0*
Cc1ccc(/C=N/NC(=O)C[n+]2ccccc2)o1	21.4*	0.9	-2.0	-0.6	3.2	2.6
C/C=C/c1ccc2c(c1)O[C@H](CN(C)C(=O)NC1CCCC1)[C@@H](C)CN([C@H](C)CO)S2(=O)=O	-2.6	.	-1.1	.	0.1	7.1
CC(=O)N1CCCCN2[C@H](CO)[C@@H](c3ccc(Br)cc3)[C@@H]2C1	0.2	.	0.3	.	2.2	-2.4
Cc1noc(C)c1C(=O)Nc1nc(-c2cccs2)cs1	-1.0	0.3	-6.3	-1.2	9.8	9.5
CCCNC(=O)N1CC2(CCN(S(=O)(=O)CC)CC2)c2c([nH]c3cc(OC)ccc23)[C@H]1CO	-1.4	.	-0.9	.	0.1	-3.6
